An excerpt weighted towards active compounds, which were near 2.4% of everything screened.
NPY1 pot ag: potentiates or activates human NPY-Y1 receptor; P25929; AID 1304; NPY-Y1 expressing cells, potentiator/agonist activation; activation, % at 3.6 µM; hit rate 0.37% among 220,000; in the data active = activation above about 33%, passing the limit was not always enough;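 also: cells stimulated with NPY at EC10 then isoproterenol at EC100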
Target sequence (P25929 whole entry, looked up): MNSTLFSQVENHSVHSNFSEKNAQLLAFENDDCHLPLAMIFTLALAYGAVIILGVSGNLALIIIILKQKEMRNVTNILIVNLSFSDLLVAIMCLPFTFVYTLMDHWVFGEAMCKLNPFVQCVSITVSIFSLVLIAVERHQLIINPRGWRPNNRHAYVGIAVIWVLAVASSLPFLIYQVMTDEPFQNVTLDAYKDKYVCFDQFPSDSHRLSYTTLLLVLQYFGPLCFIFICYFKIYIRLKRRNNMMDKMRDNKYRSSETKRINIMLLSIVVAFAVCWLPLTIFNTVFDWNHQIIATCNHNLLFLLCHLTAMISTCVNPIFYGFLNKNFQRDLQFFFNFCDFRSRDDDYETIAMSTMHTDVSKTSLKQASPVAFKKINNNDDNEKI
S1P4 antag: antagonists of human S1P4 receptor. inhibition, % at 4.98 µM. AID 1510. S1P4-expressing cells, antagonist mode, reporter read-out. hit rate 0.26% among 220,000. O95977; in the data active = inhibition above about 29%
NPY-Y2 antag: antagonists of human neuropeptide Y receptor Y2; P49146; NPY-Y2 expressing cells, antagonist mode; inhibition, % at 2.7 µM; hit rate 0.99% among 140,000; in the data active = inhibition above about 17%
NPY Y1 blocker: blocks the human neuropeptide Y Y1 receptor | hit rate 1% among 200,000 | HEK293-CNG Y1 cells, membrane potential fluorescence; NPY at EC95, then isoproterenol | P25929 | inhibition, % at 3.6 µM;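 active = inhibition above the campaign mean inhibition of all tested compounds plus 3 SD, cut at about 20% in these data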
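Material: HEK293 Y1/CNG channel cell line | Also added: NPY (25 nM), isoproterenol (1 µM), Ro 20-1724 (25 µM) | Compound: One concentration, 3.6 µM, in 0.4% DMSO | Schedule: 3 h dye uptake, 1 h room-temperature compound, 45 min post-isoproterenol | Signal: Membrane-potential fluorescent dye readout | Read-out: % inhibition of NPY effect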
S1P4 agonist: agonists of human S1P4 receptor; O95977; S1P4-expressing cell line, agonist reporter assay; activation, % at 4.98 µM; hit rate 0.35% among 220,000; in the data active = activation above about 11%
NPY2 pot ag: potentiates or activates human NPY-Y2 receptor; P49146; cells expressing NPY-Y2, potentiator/agonist read-out; activation, % at 3.6 µM; hit rate 0.45% among 220,000; in the data active = activation above about 27%;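 also: cells stimulated with NPY near EC25 plus isoproterenol at EC100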
S1P4 antag cf: confirmation of human S1P4 receptor antagonists; shares compounds with S1P4 antag; S1P4-expressing cell line, antagonist mode, reporter read-out; inhibition, % at 4.98 µM; hit rate 71% among 520; AID 1524; in the data active = inhibition above about 30%
S1P1 antagonist: human S1P1 antagonism as S1P4 antagonist counter-screen | shares compounds with S1P4 antag | cell-based S1P1 antagonist counterscreen, inhibition | inhibition, % at 4.98 µM | hit rate 37% among 520 | AID 1564; in the data active = inhibition above about 40%;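 also: receptor stimulated with S1P near its EC80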
Hits are given with their value; i = inactive; nt = not tested or not shown.

SMILES | NPY1 pot ag | S1P4 antag | NPY-Y2 antag | NPY Y1 blocker | S1P4 agonist | NPY2 pot ag | S1P4 antag cf | S1P1 antagonist
COc1cc(/C=C2\SC(=O)N(CCNC(=O)c3sc4cc(F)ccc4c3Cl)C2=O)cc(OC)c1OC | i | i | nt | i | i | i | nt | nt
COc1ccc(Nc2nc(Cl)nc(NCCO)n2)cc1 | i | i | i | i | i | i | nt | nt
Cc1c(Cl)cccc1NC(=O)CN1CCN(CCN=CC2=C(O)CC(c3ccccc3)CC2=O)CC1 (configuration not stated) | i | i | nt | i | i | i | nt | nt
Cc1ccc(NC(=O)Cn2c(-c3ccc(F)cc3)cnc2SCC(=O)Nc2c(C)cccc2C)cc1 | i | i | i | i | i | i | nt | nt
N#CC(C(=O)C12CC3CC(CC(C3)C1)C2)c1nc2ccccc2[nH]1 (configuration not stated) | i | i | i | i | i | i | nt | nt
O=C(Nc1ccc(S(=O)(=O)N2CCOCC2)cc1)c1ccc([N+](=O)[O-])o1 | i | 68 | nt | nt | i | i | 85 | i
Cc1ccc(C)c(OCC(=O)Nc2ccc3c(c2)OCO3)c1C | i | 30 | i | i | i | i | i | i
Nc1ncnc2c1ncn2C1OC(CO)C(O)C1O (configuration not stated) | i | 39 | nt | i | i | i | 67 | 41
Cc1nnc(N/N=C/c2c(Cl)cccc2Cl)n1N | i | 30 | nt | i | i | i | i | i
COC(=O)c1cn(Nc2ncc(C(F)(F)F)cc2Cl)c(=O)c2ccccc12 | i | 38 | i | i | i | i | 31 | i
O=C1C2CCCCC2C(=O)N1Cc1ccccc1 (configuration not stated) | i | i | nt | i | i | i | nt | nt
Cc1cc(C)c([N+](=O)[O-])cc1NCC(=O)N1CCN(c2ccccc2)CC1 | i | 38 | nt | i | i | i | i | i
CCn1c(SCC(=O)Nc2oc(-c3ccccc3)c(-c3ccccc3)c2C#N)nnc1-c1ccncc1 | i | i | i | i | i | i | nt | nt
COc1ccc(C(=O)C(CN2CCOCC2)c2ccccc2)cc1 (configuration not stated) | i | 45 | i | i | i | i | 31 | i
CC1CCN(CCc2nc3cc(NC(=O)Nc4ccccc4)ccc3n2C)CC1 | i | 31.9 | i | i | i | i | i | i
O=C(O)CCn1c(=O)[nH]c2ccccc2c1=O | i | 36 | i | i | i | i | i | i
CS(=O)(=O)c1nc(-c2ccccc2)cc(C(F)(F)F)n1 | i | 40 | i | i | i | i | 116 | i
CCCC(=O)N(C1CC(C)C(C#N)(C#N)C1(C#N)C#N)N(C)C (configuration not stated) | i | 43 | nt | nt | i | i | 107 | i
COc1cc(CNCCSc2nnnn2C)cc(Br)c1OCc1ccc(F)cc1 | i | i | i | i | i | i | nt | nt
CN(CCOc1ccc(-c2ccn(S(=O)(=O)c3cccc4ccccc34)n2)cc1)c1ccccn1 | i | i | i | i | i | i | nt | nt
COc1cc(CNCCCN2CCOCC2)cc(Br)c1OCc1ccc(Cl)cc1 | i | 30 | nt | i | i | i | 52 | i
Cc1cc(N2CCOCC2)ccc1/C=C\[N+](=O)[O-] | i | 39 | i | i | i | i | 82 | i
